Assay type in all cases: cell-based, human
In one experiment the test system is CAF19 cells. In words: Monolayer proliferation assay. The following applies: CAFs (CAF19), 72 h. Summed up: (§1)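 Monolayers were grown in DMEM with 10% serum at 37 °C, 5% CO2. Seeding was Pa03C tumor cells 2,000–3,000/well, EGFP-expressing CAF19 fibroblasts 4,000/well, or tumor plus CAFs at a 2:1 ratio. Test compound was added 24 h after seeding, and viability was read 72 h later. Dose-response data are Avg+SE, n=3–4. The 50% value came from a linear-regression fit at 50% survival.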

The test system of the next experiment is Pa03C + CAF19 co-culture. In words: Monolayer proliferation assay. The following applies: 2:1 tumor:CAF co-culture, 72 h. Summed up: as §1
Experiment [1] relates to p-STAT3 (Y705) in Pa03C cells. Briefly: Immunoblot of p-STAT3. The following applies: 10 μM, 4 hr pre-treatment, IL-6 25 ng/mL 15 min. For orientation: Immunoblotting shows a protein as a band on a membrane.
In another experiment the test system is Pa03C cells. Briefly: Monolayer proliferation assay. The following applies: tumor cells (Pa03C), 72 h. Summed up:
as §1

For a further experiment, the system named is Panc10.05 cells. Briefly: Cell viability / proliferation screen. The following applies: 72 h, Avg ± SE, n=4–5. Summed up:
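Panc10.05 patient-derived PDAC cells (STR-verified) were grown in DMEM with 10% serum at 37 °C, 5% CO2. Monolayers were seeded at 2,000–3,000 cells/well, and test compound was added 24 h after seeding. MTS tetrazolium read-out was taken 72 h later. Data from 4–5 repeats were pooled, and ED50 was taken from a linear-regression fit where percent survival equalled 50%.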

In general, IC50 refers to the concentration that inhibits the measured activity by half. Turning to `CN(CC(=O)N(Cc1ccc(C2CCCCC2)cc1)c1ccc(C(=O)O)c(O)c1)S(=O)(=O)c1c(F)c(F)c(F)c(F)c1F` [BP-1-102], the IC50 with CAF19 cells was 15.2 ± 2.7 µM; in the experiment with Pa03C + CAF19 co-culture, 16.4 ± 0.6 µM; in the experiment with Pa03C cells it was 19.1 ± 0.9 µM. Also, the “phosphorylation of STAT3 at Y705” value in experiment [1] is “inhibited phosphorylation of STAT3 at Y705”.

`CN(CC(=O)N(Cc1ccc(C2CCCCC2)cc1)c1ccc(C(=O)O)cc1)S(=O)(=O)c1c(F)c(F)c(F)c(F)c1F` [SH-4-54]: the IC50 worked out at 7.6 ± 0.9 µM in the experiment with CAF19 cells, 11.8 ± 1.1 µM with Pa03C + CAF19 co-culture and 9.2 ± 1.7 µM in the experiment on Pa03C cells. For the same molecule, in experiment [1], the “phosphorylation of STAT3 at Y705” value is on record as “inhibited phosphorylation of STAT3 at Y705”. In the experiment with Panc10.05 cells, the ED50 came out at 8.7 ± 1.9 µM.

(Values after article PMC4873422 (Molecular cancer therapeutics, 2016).)
